# Test results taken from ChEMBL document CHEMBL1649256, “Comparison of assessment of oxygen consumption, Etest, and CLSI M38-A2 broth microdilution methods for evaluation of the susceptibility of Aspergillus fumigatus to posaconazole” (2009).
# Legend:
# Type in all cases: functional
# Aspergillus fumigatus [1] = assay: Antimicrobial activity against Aspergillus fumigatus isolate 20 after 24 hrs by Etest; settings: isolate 20, 24 h
# Procedure, shortened: (§1)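 Posaconazole Etest strips placed on RPMI 1640 agar with 2% glucose, pH 7.0, and run per the strip maker's instructions. Incubation at 35°C, with the MIC read at 24 h and at 48 h.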
# Aspergillus fumigatus [2] = assay: Antimicrobial activity against Aspergillus fumigatus isolate 2 after 48 hrs by Etest; settings: isolate 2, 48 h; procedure, shortened: as §1
# Aspergillus fumigatus [3] = assay: Antimicrobial activity against Aspergillus fumigatus isolate 3 by oxygen consumption method
# Procedure, shortened: (§2)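 Conidial suspension in RPMI 1640 broth, 1.5 ml, with two drug concentrations (0.25 and 2 μg/ml). Tubes agitated 12 h at 37°C in a biological oxygen monitor. Available oxygen monitored continuously and quantified to assign the MIC.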
# Aspergillus fumigatus [4] = assay: Antimicrobial activity against Aspergillus fumigatus isolate 21 after 48 hrs by Etest; settings: isolate 21, 48 h
# Procedure, shortened: (§3)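 Etest strips on RPMI 1640 agar with 2% glucose, pH 7.0, run per manufacturer's instructions. Incubated at 35°C; MIC read at 48 h.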
# Aspergillus fumigatus [5] = assay: Antimicrobial activity against Aspergillus fumigatus isolate 23 after 24 hrs by Etest; settings: isolate 23, 24 h
# Procedure, shortened: (§4)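 Etest strips on RPMI 1640 agar with 2% glucose, pH 7.0, run per manufacturer's instructions. Incubated at 35°C; MIC read at 24 h.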
# Aspergillus fumigatus [6] = assay: Antimicrobial activity against Aspergillus fumigatus isolate 45 by CLSI M38-A2 broth microdilution method
# Aspergillus fumigatus [7] = assay: Antimicrobial activity against Aspergillus fumigatus isolate 4 by oxygen consumption method
# Procedure, shortened: (§5)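 Conidial suspension in RPMI 1640 broth, tested at two posaconazole levels (0.25 and 2 μg/ml). Agitated for 12 h at 37°C in a biological oxygen monitor. MIC derived from continuous monitoring and quantification of the available oxygen.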
# Aspergillus fumigatus [8] = assay: Antimicrobial activity against Aspergillus fumigatus isolate 14 after 48 hrs by Etest; settings: isolate 14, 48 h; procedure, shortened: as §1
# Aspergillus fumigatus [9] = assay: Antimicrobial activity against Aspergillus fumigatus isolate 9 by oxygen consumption method
# Aspergillus fumigatus [10] = assay: Antimicrobial activity against Aspergillus fumigatus isolate 48 by oxygen consumption method
# Aspergillus fumigatus [11] = assay: Antimicrobial activity against Aspergillus fumigatus isolate 37 after 24 hrs by Etest; settings: isolate 37, 24 h
# Procedure, shortened: (§6)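 Posaconazole Etest strips on RPMI 1640 agar with 2% glucose, pH 7.0, run per the strip maker's instructions. Incubated at 35°C. MIC read at 24 h and at 48 h, matching the time in each line.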
# Aspergillus fumigatus [12] = assay: Antimicrobial activity against Aspergillus fumigatus isolate 40 after 24 hrs by Etest; settings: isolate 40, 24 h; procedure, shortened: as §6
# Aspergillus fumigatus [13] = assay: Antimicrobial activity against Aspergillus fumigatus isolate 16 by oxygen consumption method
# Procedure, shortened: (§7)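 Conidial suspension in RPMI 1640 broth with posaconazole at 0.25 and 2 μg/ml. Tubes agitated 12 h at 37°C in a biological oxygen monitor. Available oxygen was monitored continuously, and the MIC was assigned from the oxygen quantification.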
# Aspergillus fumigatus [14] = assay: Antimicrobial activity against Aspergillus fumigatus isolate 8 after 48 hrs by Etest; settings: isolate 8, 48 h
# Aspergillus fumigatus [15] = assay: Antimicrobial activity against Aspergillus fumigatus isolate 28 after 24 hrs by Etest; settings: isolate 28, 24 h; procedure, shortened: as §4
# Aspergillus fumigatus [16] = assay: Antimicrobial activity against Aspergillus fumigatus isolate 13 after 48 hrs by Etest; settings: isolate 13, 48 h; procedure, shortened: as §1
# Aspergillus fumigatus [17] = assay: Antimicrobial activity against Aspergillus fumigatus isolate 30 after 24 hrs by Etest; settings: isolate 30, 24 h; procedure, shortened: as §4
# Aspergillus fumigatus [18] = assay: Antimicrobial activity against Aspergillus fumigatus isolate 27 by CLSI M38-A2 broth microdilution method
# Procedure, shortened: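 Reference broth microdilution per CLSI M38-A2. MIC read as absence of visible growth at 48 h. C. parapsilosis ATCC 22019 and C. krusei ATCC 6258 QC strains run in each test session.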
# Aspergillus fumigatus [19] = assay: Antimicrobial activity against Aspergillus fumigatus isolate 11 by CLSI M38-A2 broth microdilution method
# Procedure, shortened: (§8)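 Posaconazole broth microdilution follows CLSI M38-A2. The MIC is the lowest concentration with no visible growth at 48 h. Candida parapsilosis ATCC 22019 and Candida krusei ATCC 6258 were included as QC strains in every run.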
# Aspergillus fumigatus [20] = assay: Antimicrobial activity against Aspergillus fumigatus isolate 39 after 48 hrs by Etest; settings: isolate 39, 48 h; procedure, shortened: as §6
# Aspergillus fumigatus [21] = assay: Antimicrobial activity against Aspergillus fumigatus isolate 38 after 24 hrs by Etest; settings: isolate 38, 24 h; procedure, shortened: as §6
# Aspergillus fumigatus [22] = assay: Antimicrobial activity against Aspergillus fumigatus isolate 2 by CLSI M38-A2 broth microdilution method; procedure, shortened: as §8
# Aspergillus fumigatus [23] = assay: Antimicrobial activity against Aspergillus fumigatus isolate 10 after 24 hrs by Etest; settings: isolate 10, 24 h; procedure, shortened: as §1
# Aspergillus fumigatus [24] = assay: Antimicrobial activity against Aspergillus fumigatus isolate 32 by oxygen consumption method; procedure, shortened: as §5
# Aspergillus fumigatus [25] = assay: Antimicrobial activity against Aspergillus fumigatus isolate 42 by oxygen consumption method; procedure, shortened: as §5
# Aspergillus fumigatus [26] = assay: Antimicrobial activity against Aspergillus fumigatus isolate 32 by CLSI M38-A2 broth microdilution method
# Procedure, shortened: (§9)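 CLSI M38-A2 broth microdilution with posaconazole. MIC taken as the lowest concentration with no visible growth at 48 h. C. parapsilosis ATCC 22019 and C. krusei ATCC 6258 were included as QC strains in every run.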
# Aspergillus fumigatus [27] = assay: Antimicrobial activity against Aspergillus fumigatus isolate 12 by oxygen consumption method; procedure, shortened: as §7
# Aspergillus fumigatus [28] = assay: Antimicrobial activity against Aspergillus fumigatus isolate 26 after 24 hrs by Etest; settings: isolate 26, 24 h; procedure, shortened: as §4
# Aspergillus fumigatus [29] = assay: Antimicrobial activity against Aspergillus fumigatus isolate 29 after 24 hrs by Etest; settings: isolate 29, 24 h; procedure, shortened: as §4
# Aspergillus fumigatus [30] = assay: Antimicrobial activity against Aspergillus fumigatus isolate 41 after 48 hrs by Etest; settings: isolate 41, 48 h; procedure, shortened: as §6
# Aspergillus fumigatus [31] = assay: Antimicrobial activity against Aspergillus fumigatus isolate 26 by oxygen consumption method; procedure, shortened: as §2
# Aspergillus fumigatus [32] = assay: Antimicrobial activity against Aspergillus fumigatus isolate 38 after 48 hrs by Etest; settings: isolate 38, 48 h; procedure, shortened: as §6
# Aspergillus fumigatus [33] = assay: Antimicrobial activity against Aspergillus fumigatus isolate 50 after 48 hrs by Etest; settings: isolate 50, 48 h
# Aspergillus fumigatus [34] = assay: Antimicrobial activity against Aspergillus fumigatus isolate 34 after 48 hrs by Etest; settings: isolate 34, 48 h; procedure, shortened: as §6
# Aspergillus fumigatus [35] = assay: Antimicrobial activity against Aspergillus fumigatus isolate 27 by oxygen consumption method; procedure, shortened: as §2
# Aspergillus fumigatus [36] = assay: Antimicrobial activity against Aspergillus fumigatus isolate 38 by oxygen consumption method; procedure, shortened: as §5
# Aspergillus fumigatus [37] = assay: Antimicrobial activity against Aspergillus fumigatus isolate 18 by oxygen consumption method; procedure, shortened: as §7
# Aspergillus fumigatus [38] = assay: Antimicrobial activity against Aspergillus fumigatus isolate 39 by oxygen consumption method; procedure, shortened: as §5
# Aspergillus fumigatus [39] = assay: Antimicrobial activity against Aspergillus fumigatus isolate 47 by oxygen consumption method
# Aspergillus fumigatus [40] = assay: Antimicrobial activity against Aspergillus fumigatus isolate 35 by CLSI M38-A2 broth microdilution method; procedure, shortened: as §9
# Aspergillus fumigatus [41] = assay: Antimicrobial activity against Aspergillus fumigatus isolate 21 after 24 hrs by Etest; settings: isolate 21, 24 h; procedure, shortened: as §4
# Aspergillus fumigatus [42] = assay: Antimicrobial activity against Aspergillus fumigatus isolate 33 by oxygen consumption method; procedure, shortened: as §5
# Aspergillus fumigatus [43] = assay: Antimicrobial activity against Aspergillus fumigatus isolate 7 by oxygen consumption method
# Aspergillus fumigatus [44] = assay: Antimicrobial activity against Aspergillus fumigatus isolate 3 after 48 hrs by Etest; settings: isolate 3, 48 h; procedure, shortened: as §3
# Aspergillus fumigatus [45] = assay: Antimicrobial activity against Aspergillus fumigatus isolate 10 by oxygen consumption method; procedure, shortened: as §7
# Aspergillus fumigatus [46] = assay: Antimicrobial activity against Aspergillus fumigatus isolate 44 after 24 hrs by Etest; settings: isolate 44, 24 h
smiles,measurement,setting,value
CC[C@@H]([C@H](C)O)n1ncn(-c2ccc(N3CCN(c4ccc(OC[C@@H]5CO[C@@](Cn6cncn6)(c6ccc(F)cc6F)C5)cc4)CC3)cc2)c1=O [POSACONAZOLE],MIC,Aspergillus fumigatus [1],0.25 µg/mL
same,MIC,Aspergillus fumigatus [2],1 µg/mL
same,MIC,Aspergillus fumigatus [3],≥ 0.5 µg/mL
same,MIC,Aspergillus fumigatus [4],0.25 µg/mL
same,MIC,Aspergillus fumigatus [5],0.25 µg/mL
same,MIC,Aspergillus fumigatus [6],0.125 µg/mL
same,MIC,Aspergillus fumigatus [7],≥ 0.5 µg/mL
same,MIC,Aspergillus fumigatus [8],0.5 µg/mL
same,MIC,Aspergillus fumigatus [9],≤ 0.25 µg/mL
same,MIC,Aspergillus fumigatus [10],≤ 0.25 µg/mL
same,MIC,Aspergillus fumigatus [11],0.05 µg/mL
same,MIC,Aspergillus fumigatus [12],0.125 µg/mL
same,MIC,Aspergillus fumigatus [13],≥ 0.5 µg/mL
same,MIC,Aspergillus fumigatus [14],0.25 µg/mL
same,MIC,Aspergillus fumigatus [15],0.25 µg/mL
same,MIC,Aspergillus fumigatus [16],0.25 µg/mL
same,MIC,Aspergillus fumigatus [17],0.5 µg/mL
same,MIC,Aspergillus fumigatus [18],0.125 µg/mL
same,MIC,Aspergillus fumigatus [19],0.25 µg/mL
same,MIC,Aspergillus fumigatus [20],2 µg/mL
same,MIC,Aspergillus fumigatus [21],0.06 µg/mL
same,MIC,Aspergillus fumigatus [22],0.5 µg/mL
same,MIC,Aspergillus fumigatus [23],0.125 µg/mL
same,MIC,Aspergillus fumigatus [24],≤ 0.25 µg/mL
same,MIC,Aspergillus fumigatus [25],≤ 0.25 µg/mL
same,MIC,Aspergillus fumigatus [26],0.125 µg/mL
same,MIC,Aspergillus fumigatus [27],≤ 0.25 µg/mL
same,MIC,Aspergillus fumigatus [28],0.25 µg/mL
same,MIC,Aspergillus fumigatus [29],0.25 µg/mL
same,MIC,Aspergillus fumigatus [30],≤ 0.03 µg/mL
same,MIC,Aspergillus fumigatus [31],≥ 0.5 µg/mL
same,MIC,Aspergillus fumigatus [32],0.125 µg/mL
same,MIC,Aspergillus fumigatus [33],0.25 µg/mL
same,MIC,Aspergillus fumigatus [34],≤ 0.03 µg/mL
same,MIC,Aspergillus fumigatus [35],≥ 0.5 µg/mL
same,MIC,Aspergillus fumigatus [36],≤ 0.25 µg/mL
same,MIC,Aspergillus fumigatus [37],≤ 0.25 µg/mL
same,MIC,Aspergillus fumigatus [38],≥ 0.5 µg/mL
same,MIC,Aspergillus fumigatus [39],≤ 0.25 µg/mL
same,MIC,Aspergillus fumigatus [40],0.125 µg/mL
same,MIC,Aspergillus fumigatus [41],0.25 µg/mL
same,MIC,Aspergillus fumigatus [42],≥ 0.5 µg/mL
same,MIC,Aspergillus fumigatus [43],≤ 0.25 µg/mL
same,MIC,Aspergillus fumigatus [44],2 µg/mL
same,MIC,Aspergillus fumigatus [45],≤ 0.25 µg/mL
same,MIC,Aspergillus fumigatus [46],≤ 0.03 µg/mL
